Test [1] addresses Methylcytosine dioxygenase TET2 (Homo sapiens) (UniProt Q6N021). Put plainly: Inhibition of recombinant human C-terminal His/N-terminal FLAG-tagged TET2 (1129 to 2002 residues) expressed in baculovirus infected sf9 cells assessed as reduction in oxidation of methylated dsDNA at 100 uM after 2 hrs by chemiluminescence assay relative to control. In outline: (§1)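 ELISA of oxidation of methylated double-stranded DNA by recombinant human TET1 or TET2, inhibitor tested at 100 μM. N = 3, mean ± SEM; two-way ANOVA.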

Test [2] has as its target Methylcytosine dioxygenase TET1 (Homo sapiens) (UniProt Q8NFU7). Kind of test: Inhibition of recombinant human N-terminal FLAG-tagged TET1 (1418 to 2136 residues) expressed in baculovirus infected sf9 cells assessed as reduction in oxidation of methylated dsDNA at 100 uM after 2 hrs by chemiluminescence assay relative to control. The method in brief: as §1
The next test is filed under the species Mus musculus. Put plainly: Inhibition of TET in mouse HT22 cells assessed as reduction in global DNA 5-hmc level at 10 uM after 24 hrs by spectrophotometric method. The test is classed as cell-based. The method in brief: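 HT-22 immortalized mouse hippocampal neurons dosed at 10 μM in 1% DMSO for 24 h, then lysed; DNA extracted and 5hmC detected with a 5hmC-specific antibody, colorimetric read-out giving percent 5hmC of all cytosine species. Vehicle control; N = 6 biological replicates per group, mean ± SEM, one-way ANOVA.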

In test [3] the target is DNA (cytosine-5)-methyltransferase 3A (Homo sapiens) (UniProt Q9Y6K1). Put plainly: Inhibition of DNMT3A (unknown origin) at 500 uM.

Activity calls are given as the source filed them. The calls are words filed in the database; no cut-off is given here.

Chain of Methylcytosine dioxygenase TET1 (Homo sapiens) (Q8NFU7 whole entry, the tested form may be a part): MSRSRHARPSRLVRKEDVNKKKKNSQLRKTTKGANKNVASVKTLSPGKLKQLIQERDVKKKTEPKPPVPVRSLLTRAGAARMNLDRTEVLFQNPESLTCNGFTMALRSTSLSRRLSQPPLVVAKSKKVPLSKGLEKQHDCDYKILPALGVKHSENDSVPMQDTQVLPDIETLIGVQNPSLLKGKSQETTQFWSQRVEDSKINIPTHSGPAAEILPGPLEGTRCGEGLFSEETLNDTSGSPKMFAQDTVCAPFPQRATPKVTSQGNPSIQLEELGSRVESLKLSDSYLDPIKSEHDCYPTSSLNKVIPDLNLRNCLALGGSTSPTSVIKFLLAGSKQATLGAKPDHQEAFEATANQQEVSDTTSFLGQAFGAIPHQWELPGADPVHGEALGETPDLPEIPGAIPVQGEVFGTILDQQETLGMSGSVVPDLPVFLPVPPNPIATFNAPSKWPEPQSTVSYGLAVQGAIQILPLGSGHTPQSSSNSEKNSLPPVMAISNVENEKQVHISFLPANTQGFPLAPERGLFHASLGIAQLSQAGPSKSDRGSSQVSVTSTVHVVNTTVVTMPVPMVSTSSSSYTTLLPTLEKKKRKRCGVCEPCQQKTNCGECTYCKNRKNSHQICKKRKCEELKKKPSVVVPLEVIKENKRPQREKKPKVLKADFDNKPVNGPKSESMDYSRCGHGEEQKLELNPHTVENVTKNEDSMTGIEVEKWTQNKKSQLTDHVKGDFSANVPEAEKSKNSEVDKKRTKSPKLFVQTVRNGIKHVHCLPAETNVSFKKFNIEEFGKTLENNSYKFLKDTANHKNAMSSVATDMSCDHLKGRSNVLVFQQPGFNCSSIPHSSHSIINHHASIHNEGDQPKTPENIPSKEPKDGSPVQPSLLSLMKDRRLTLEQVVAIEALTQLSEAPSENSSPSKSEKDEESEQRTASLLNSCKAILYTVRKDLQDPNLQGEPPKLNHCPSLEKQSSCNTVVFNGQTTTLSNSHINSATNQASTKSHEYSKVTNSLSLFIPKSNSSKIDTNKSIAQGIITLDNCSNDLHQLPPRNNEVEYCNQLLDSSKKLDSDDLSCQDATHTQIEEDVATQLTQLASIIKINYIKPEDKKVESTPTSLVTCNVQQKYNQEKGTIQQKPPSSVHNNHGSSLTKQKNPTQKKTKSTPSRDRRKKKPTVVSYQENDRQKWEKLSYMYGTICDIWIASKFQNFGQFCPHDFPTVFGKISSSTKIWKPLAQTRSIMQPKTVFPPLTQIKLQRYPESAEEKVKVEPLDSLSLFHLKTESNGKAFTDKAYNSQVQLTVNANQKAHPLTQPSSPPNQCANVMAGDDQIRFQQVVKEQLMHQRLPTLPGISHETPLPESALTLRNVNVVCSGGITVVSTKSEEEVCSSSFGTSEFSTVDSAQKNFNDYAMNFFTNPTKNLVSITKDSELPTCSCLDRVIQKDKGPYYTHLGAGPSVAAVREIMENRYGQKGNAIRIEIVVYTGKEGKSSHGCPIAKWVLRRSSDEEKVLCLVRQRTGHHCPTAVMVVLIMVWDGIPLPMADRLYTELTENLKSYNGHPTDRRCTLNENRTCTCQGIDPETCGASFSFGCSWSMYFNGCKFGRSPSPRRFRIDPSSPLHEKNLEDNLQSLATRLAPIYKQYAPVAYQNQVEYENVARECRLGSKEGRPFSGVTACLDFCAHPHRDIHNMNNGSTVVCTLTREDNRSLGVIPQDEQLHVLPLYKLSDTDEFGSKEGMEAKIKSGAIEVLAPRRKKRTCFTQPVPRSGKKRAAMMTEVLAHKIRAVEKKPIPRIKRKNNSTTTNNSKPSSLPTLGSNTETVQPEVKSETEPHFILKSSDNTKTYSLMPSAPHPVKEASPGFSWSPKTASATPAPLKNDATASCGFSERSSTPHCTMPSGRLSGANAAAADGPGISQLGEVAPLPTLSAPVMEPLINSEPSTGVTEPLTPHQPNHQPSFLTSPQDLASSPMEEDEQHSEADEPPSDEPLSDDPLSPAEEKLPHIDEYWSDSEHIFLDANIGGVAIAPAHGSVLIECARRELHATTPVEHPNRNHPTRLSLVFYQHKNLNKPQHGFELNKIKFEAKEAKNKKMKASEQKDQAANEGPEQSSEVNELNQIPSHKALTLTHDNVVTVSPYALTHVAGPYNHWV
Chain of DNA (cytosine-5)-methyltransferase 3A (Homo sapiens) (Q9Y6K1 whole entry, looked up): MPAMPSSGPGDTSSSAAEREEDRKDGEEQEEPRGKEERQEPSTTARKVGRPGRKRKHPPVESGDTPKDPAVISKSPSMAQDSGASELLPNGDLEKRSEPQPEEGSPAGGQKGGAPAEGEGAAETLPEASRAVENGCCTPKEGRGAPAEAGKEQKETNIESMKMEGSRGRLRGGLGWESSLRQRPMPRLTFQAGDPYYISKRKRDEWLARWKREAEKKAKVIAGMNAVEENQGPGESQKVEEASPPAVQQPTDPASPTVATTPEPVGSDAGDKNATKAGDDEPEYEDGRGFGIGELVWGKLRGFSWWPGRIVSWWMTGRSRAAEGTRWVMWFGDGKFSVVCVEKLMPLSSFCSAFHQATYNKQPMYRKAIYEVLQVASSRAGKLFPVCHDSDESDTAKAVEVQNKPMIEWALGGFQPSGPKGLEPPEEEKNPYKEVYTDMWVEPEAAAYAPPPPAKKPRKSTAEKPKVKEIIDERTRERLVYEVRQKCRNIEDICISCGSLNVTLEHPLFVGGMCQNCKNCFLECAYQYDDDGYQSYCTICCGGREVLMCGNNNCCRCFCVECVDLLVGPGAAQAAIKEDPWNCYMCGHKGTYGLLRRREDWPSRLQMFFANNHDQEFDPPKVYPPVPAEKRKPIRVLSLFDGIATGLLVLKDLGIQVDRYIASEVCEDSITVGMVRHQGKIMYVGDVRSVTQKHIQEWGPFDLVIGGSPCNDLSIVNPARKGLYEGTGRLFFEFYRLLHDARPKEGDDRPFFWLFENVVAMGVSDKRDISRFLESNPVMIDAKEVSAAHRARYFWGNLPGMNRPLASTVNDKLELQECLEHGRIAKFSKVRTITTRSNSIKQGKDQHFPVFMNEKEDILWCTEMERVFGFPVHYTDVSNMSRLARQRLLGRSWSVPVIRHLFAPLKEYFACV

Consider `Nc1nc(=O)n(-c2ccccc2-c2ccccc2)cc1Cl`, for which the inhibition entry in test [1] and in test [2] was “inactive” throughout.

As to `Nc1ccn(-c2ccccc2)c(=O)n1`, the inhibition entry in test [1] and in test [2] was “inactive” in each case.

Take `Nc1nc(=O)n(-c2ccc(-c3ccccc3)cc2)cc1Cl`: the inhibition entry in test [1] and in test [2] was “inactive” in each case.

`Nc1nc(=O)n(-c2ccccc2)cc1C(F)(F)F`: the inhibition entry in test [1] and in test [2] was “inactive” throughout.

For the compound `Nc1nc(=O)n(-c2ccccc2)cc1Cl`, the inhibition in test [1] is 43%; in test [2], 57%. Also, the inhibition result in the test filed under Mus musculus was “inactive”.

For `Nc1nc(=O)n(-c2cccc(-c3ccccc3)c2)cc1Cl`, the inhibition entry in test [3] is “inactive”. The inhibition entry (in the test filed under Mus musculus; in test [2]) was “Active” throughout.

The values above are taken from ChEMBL document CHEMBL4330181, “Cytosine-Based TET Enzyme Inhibitors” (ACS Med Chem Lett, 2019).
